PDI turbidity = inhibitors of human protein disulfide isomerase; P07237; PDI insulin aggregation turbidity, A650, 90 min; inhibition, % at 10 µM; 350,000 compounds, 0.052% hits; AID 588391;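 active = mean inhibition across replicates of 30% or more, whatever share of single replicates reach that level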
DENV2 CPE = inhibitors of DENV2 cytopathic effect. DENV2-infected cells, cytopathic effect rescue, plate reader. CPE inhibition, % at 9.99 µM. 350,000 compounds, 1.7% hits. AID 651640; in the data active = CPE inhibition above about 20%, passing the limit was not always enough; tested in BHK-21 cells;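 also: 0% = median of neutral control wells and 100% = median of positive control wells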
CFTR F508del cor = correctors of CFTR F508del function in bronchial epithelial cells; CFBE cells, YFP halide quenching; stimulated with forskolin plus potentiator P3; % fluorescence drop versus neutral controls; activity (quench increase), % at 7.58 µM; 350,000 compounds, 0.36% hits; AID 720511;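 active = mean added fluorescence quench of at least 8% versus neutral control, with both replicates also reaching 8%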;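 also: cells transiently co-express mutant CFTR-F508del with the halide-sensitive YFP; corrector assay measuring rescue of mutant channel to the surface after 24 h compound exposure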
C2C12 statin = suppressors of simvastatin-induced myotoxicity in C2C12 myotubes. 330,000 compounds, 0.78% hits. ATP luminescence, 48 h; scaled: DMSO 0, geranylgeraniol control 100. rescue of ATP level, % at 7.49 µM;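 active = mean ATP rescue above about 67%, or every replicate alone reaching that limit, limit read from the data, passing the limit was not always enough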;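 also: myotubes were challenged with 10 µM simvastatin during compound exposure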
ERp5 block = blocks human ERp5 reductase activity on insulin; AID 651711; ERp5 insulin aggregation, absorbance 650 nm, 90 min; 350,000 compounds, 0.05% hits; inhibition, % at 9.99 µM; Q15084;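 active = mean replicate inhibition above about 25%, with every replicate also reaching it, limit read from the data, passing the limit was not always enough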
Target sequence (Q15084 whole entry, looked up): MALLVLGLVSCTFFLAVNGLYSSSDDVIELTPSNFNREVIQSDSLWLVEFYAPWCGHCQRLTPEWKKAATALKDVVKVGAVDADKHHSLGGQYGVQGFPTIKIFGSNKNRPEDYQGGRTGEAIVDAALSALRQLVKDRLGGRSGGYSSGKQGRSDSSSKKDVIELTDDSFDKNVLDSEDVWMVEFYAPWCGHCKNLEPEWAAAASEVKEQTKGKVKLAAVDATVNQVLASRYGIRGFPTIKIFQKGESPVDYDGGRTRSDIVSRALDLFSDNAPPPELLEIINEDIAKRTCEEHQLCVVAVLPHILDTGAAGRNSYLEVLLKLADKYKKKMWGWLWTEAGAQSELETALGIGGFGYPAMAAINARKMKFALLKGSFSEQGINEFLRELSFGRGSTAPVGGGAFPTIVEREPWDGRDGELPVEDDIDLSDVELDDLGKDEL
Cneo AK release = causes C. neoformans cell lysis. adenylate kinase release luminescence, 4 h; normalised: neutral wells 0, clomiphene wells 100. lysis activity, % at 15 µM. 360,000 compounds, 0.2% hits. AID 651654;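 active = mean lysis activity across replicates of at least 80%, whatever share of replicates individually reach that level; inactive = mean lysis activity below 80%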
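Schedule: static 4 h at 37 °C with compound, 1 h detection; system: C. neoformans cells; benchmarks: Clomiphene as positive control; buffer or medium: fresh YPD medium; measure: luminescence rise reflecting yeast cell lysis; measured by: luminescent adenylate kinase detection reagent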
* hit, by the source's call; nt = not tested or not shown. Sampled rows, rich in hits. Any-hit rate of the full collection: about 2.3%.

SMILES | PDI turbidity | DENV2 CPE | CFTR F508del cor | C2C12 statin | ERp5 block | Cneo AK release
COc1ccc(S(=O)(=O)Nc2ccc3c(c2)CC(=O)N([C@@H](C)CO)C[C@@H](C)[C@H](CN(C)Cc2ccc(-c4ccccc4)cc2)O3)cc1 | nt | -22.1 | 3.5 | 140.2* | 0.3 | 1.1
CN1CCN(C2=CC3=CC(=C(C#N)C#N)CCC3CC2)CC1 (stereo not drawn) | -1.6 | nt | nt | nt | nt | nt
C#CCNC(=O)C1=C[C@H](c2ccc(C#C)cc2)C[C@H](OCCCCO)O1 | nt | 15.8 | 2.0 | nt | -8.5 | -5.3
O=C(C1CCCCC1)N1C[C@@H]2[C@H](c3ccccc31)[C@@H](CO)N2C(=O)Cc1ccccn1 | nt | 5.1 | -1.1 | 3.8 | -1.5 | 14.3
Cc1nc2ccccc2c2oc(C(=O)NCCN3CCN(C)CC3)cc12 | nt | 22.3* | -3.6 | -5.8 | -6.2 | -0.7
CNC[C@@H]1Oc2c(NC(=O)Nc3c(C)noc3C)cccc2C(=O)N([C@H](C)CO)C[C@H]1C | nt | 3.6 | -0.5 | 15.4 | 0.4 | 2.1
C[C@H](CO)N1C[C@H](C)[C@@H](CN(C)CC2CCCCC2)OCCCC[C@H](C)Oc2ccc(NS(=O)(=O)c3ccccc3)cc2C1=O | nt | 3.1 | -0.5 | -72.6 | 1.2 | 3.0
CCCC#Cc1cnc2c(c1)C(=O)N([C@@H](C)CO)C[C@@H](C)[C@H](CN(C)Cc1ccncc1)O2 | nt | -11.1 | nt | 9.2 | -6.0 | 1.0
O=C1C=C(c2cccc(Cl)c2)C[C@@H](c2ccc3c(c2)OCO3)C1 | 5.9 | nt | 3.9 | 133.7* | 3.7 | -4.2
CCCN(C)C[C@H]1OCCCC[C@H](C)Oc2ccc(N(C)C)cc2C(=O)N([C@@H](C)CO)C[C@H]1C | nt | -2.5 | -3.3 | -20.4 | 1.7 | 1.9
CC(=O)N(C)C[C@@H]1Oc2ncc(C#CC3(O)CCCC3)cc2C(=O)N([C@H](C)CO)C[C@@H]1C | nt | 31.5* | 0.1 | -0.1 | -1.0 | 7.1
c1ccc(COc2ccc(OCCCCN3CCCC3)cc2)cc1 | 5.2 | nt | nt | nt | nt | 2.9
Cc1ccc(S(=O)(=O)Nc2ccc3c(c2)CC(=O)N([C@@H](C)CO)C[C@H](C)[C@H](CN(C)CC2CC2)O3)cc1 | nt | -5.9 | -1.2 | -8.5 | -0.7 | 0.2
O=C(O)COC(=O)Cc1ccccc1Nc1c(Cl)cccc1Cl | 0.2 | 6.7 | 16.5* | 1.8 | 0.1 | -0.2
CC(C)Nc1cc(C(C)(C)C)nc2c(-c3ccccc3)cnn12 | 2.0 | 46.0* | 0.8 | nt | -7.4 | nt
Cc1noc(C)c1S(=O)(=O)Nc1ccc2c(c1)CC(=O)N([C@H](C)CO)C[C@@H](C)[C@@H](CN(C)Cc1ccc(C(F)(F)F)cc1)O2 | nt | 5.8 | 0.8 | 82.6* | 3.5 | -3.8
COc1ccc(CN(C)C[C@@H]2Oc3ccc(NC(=O)CCN4CCOCC4)cc3C(=O)N([C@@H](C)CO)C[C@H]2C)cc1 | nt | 20.5* | -1.0 | 44.0 | 2.7 | 43.8
O=C(NCCc1ccncc1)[C@@H]1[C@@H](CO)[C@@H]2Cn3c(ccc(-c4cccc(F)c4)c3=O)[C@H]1N2 | nt | 84.7* | 1.9 | 2.0 | 1.0 | 1.0
O=C(CC12CC3CC(CC(C3)C1)C2)N1CCCOC1 | -0.1 | nt | nt | nt | nt | -0.2
CC(=O)N1C[C@H]2[C@@H](c3ccccc31)[C@@H](CO)N2C(=O)CC1CC1 | nt | -4.6 | -0.4 | 22.7 | -3.6 | -0.6
CN(CC(=O)Nc1ccccc1)CC(=O)Nc1ccc(F)cc1 | -3.1 | 0.8 | 1.4 | 12.3 | 0.9 | -3.6
O=C(C[C@@H]1CC[C@H](NC(=O)c2cnccn2)[C@@H](CO)O1)NCc1ccccc1F | nt | 0.5 | 1.9 | -16.7 | 0.6 | 4.2
CO[C@H]1CN(C)C(=O)c2ccc(NS(=O)(=O)c3cccc(F)c3)cc2OC[C@@H](C)N(Cc2cc(F)ccc2F)C[C@H]1C | nt | 48.9* | 0.2 | 31.1 | 6.2 | -0.7
CNC(=O)Cn1nc(C)c2ccccc2c1=O | -1.3 | nt | nt | nt | nt | 10.7
O=C(Cc1ccccc1)N[C@H]1C=C[C@@H](CC(=O)N2CCOCC2)O[C@H]1CO | nt | 52.8* | 0.4 | -8.2 | -1.8 | 93.2*
